A selection: hits, their analogues and other compounds. The true share with any hit is near 6.7%.
Beta apoptosis = blocks beta cell apoptosis; actives 0.8% (n = 300,000); protection from apoptosis, % (no concentration beside the values); INS-1E cytokine-induced death, ATP luminescence, 48 h; percent of positive-control rescue, neutral wells zero;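 active means Every replicate reaches about 75%, or at least half do and their mean reaches it too, limit read from the data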;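 further: 0% = cytokine-treated negative control wells and 100% = positive control rescue; higher means more ATP so stronger rescue from cytokine killing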
NR3A LBD binder = modulators (binders) of human NR3A ligand-binding domain. NR3A LBD differential scanning fluorimetry, Tm shift; 0% = protein alone, 100% = glycine-bound protein. Tm shift relative to glycine control, % at 25 µM. actives 2.5% (n = 340,000). AID 1259313;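 active means melting temperature shift of at least 10% of the positive control shift, at one fixed dose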
T cruzi inh = blocks replication of Trypanosoma cruzi; T. cruzi beta-gal in NIH3T3, luminescence, 90 h; inhibition, % (no concentration beside the values); actives 1.4% (n = 300,000); AID 1885;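 active means mean inhibition across valid replicates above about 55%, limit read from the data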;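 further: signal also drops with host cell toxicity which is not excluded here; 0% = plate median of DMSO wells and 100% = zero luminescence signal; higher percent means less beta-gal luminescence so fewer parasites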
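Read-out: Parasite load inhibition, % | Test system: Mouse NIH/3T3 fibroblasts infected with β-gal-expressing T. cruzi Tulahuen C4 | Amount: 5,000 cells/well | Medium: DMEM, 2% fetal bovine serum | Signal: GalScreen β-gal luminescence, detergent lysis, 60 min | Timing: 3 h attach, ≥90 h co-culture | Also added: Tulahuen C4 trypomastigotes, 5000/well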
PREPL inh = inhibits the human prolyl oligopeptidase-like enzyme; actives 0.68% (n = 320,000); recombinant PREPL, fluorescence polarization activity-based probe; inhibition, % at 5.96 µM; Q4J6C6; in the data active means inhibition above about 43%;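 further: 0% = enzyme with DMSO and 100% = wells lacking enzyme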
Target sequence (Q4J6C6 whole entry, looked up): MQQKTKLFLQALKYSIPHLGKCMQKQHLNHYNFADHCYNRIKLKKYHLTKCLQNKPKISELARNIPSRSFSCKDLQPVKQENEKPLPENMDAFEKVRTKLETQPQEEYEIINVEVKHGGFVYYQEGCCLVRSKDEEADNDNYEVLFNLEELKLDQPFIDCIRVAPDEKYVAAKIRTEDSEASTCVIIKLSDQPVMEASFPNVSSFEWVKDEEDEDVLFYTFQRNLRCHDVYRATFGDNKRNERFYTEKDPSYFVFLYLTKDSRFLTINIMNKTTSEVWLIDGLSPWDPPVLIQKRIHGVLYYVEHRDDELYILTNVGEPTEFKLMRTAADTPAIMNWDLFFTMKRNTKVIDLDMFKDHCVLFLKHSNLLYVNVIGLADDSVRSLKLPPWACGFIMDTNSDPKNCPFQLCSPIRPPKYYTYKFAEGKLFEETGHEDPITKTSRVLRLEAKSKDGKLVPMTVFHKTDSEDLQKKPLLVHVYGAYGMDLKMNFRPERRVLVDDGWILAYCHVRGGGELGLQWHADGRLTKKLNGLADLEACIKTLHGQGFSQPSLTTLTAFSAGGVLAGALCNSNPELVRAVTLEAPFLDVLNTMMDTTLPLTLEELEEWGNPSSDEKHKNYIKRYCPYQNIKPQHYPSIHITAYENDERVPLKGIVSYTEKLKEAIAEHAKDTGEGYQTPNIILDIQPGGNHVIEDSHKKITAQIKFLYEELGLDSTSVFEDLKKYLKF
CSC inhib = blocks cancer stem cells | cancer stem cell-like cells viability, luminescence | inhibition, % at 7.5 µM | actives 1.1% (n = 300,000) | AID 2717; in the data active means inhibition above about 75%; tested in HMLE shEcad cells
CHOP inh = inhibitors of CHOP induction in ER stress response; CHO-K1 CHOP-promoter luciferase, tunicamycin-induced, 15-18 h; inhibition, % at 10 µM; actives 3.8% (n = 220,000); AID 2732;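 active means compounds that reduced the stress-induced luciferase reporter signal by more than about 70% of percent inhibition, limit read from the data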;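 further: 0% = tunicamycin plus vehicle and 100% = wells without tunicamycin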
* hit, by the source's call; nt = no result shown.

SMILES	Beta apoptosis	NR3A LBD binder	T cruzi inh	PREPL inh	CSC inhib	CHOP inh
CCC(C)(C)NC(=O)Cn1c(-c2ccc(C)cc2)noc1=O	0.2	-3.0	7.2	-2.3	-4.5	-4.1
CC(C)=CCc1c(-c2ccc(O)cc2O)oc2c3c(cc(O)c2c1=O)OC(C)(C)C=C3	13.9	26.7*	21.4	10.3	4.7	nt
O=C(Nc1cccc(Cl)c1)Nc1cccc(Cl)c1	43.1	32.8*	34.0	-11.9	-11.2	16.0
Cc1ccc(NC(=O)c2nc[nH]c2C(=O)N2CCN(C(=O)OC(C)(C)C)CC2)cc1	-0.3	11.5*	nt	5.2	14.5	nt
O=C(COC(=O)c1cc(S(=O)(=O)N2CCCCC2)ccc1N1CCOCC1)c1ccc(F)cc1	0.5	2.2	12.8	-7.0	-8.3	nt
O=C(O)c1ccc(S(=O)(=O)/N=C2\C=C(Nc3ccccc3F)C(=O)c3ccccc32)cc1	99.3*	4.2	28.3	31.4	103.8*	nt
CC12CCC(=O)N1C(C(=O)OCC(=O)Nc1ccc(C(F)(F)F)cc1)CS2 (centres undefined)	0.5	1.4	nt	18.7	nt	nt
CCOc1cc(NC(=O)c2ccco2)c(OCC)cc1NC(=O)c1ccco1	-1.8	0.6	6.4	-4.8	nt	nt
O=C(NCCc1ccc(Cl)cc1)c1ccc2[nH]c(=O)c(=O)[nH]c2c1	1.2	-0.3	-0.8	16.9	-22.4	nt
Nc1ccc2c(c1)C(=NO)c1cc([N+](=O)[O-])ccc1-2	nt	28.1*	nt	nt	nt	nt
CC1(NCC(O)COc2cccc3[nH]ccc23)CCC(C(C)(C)NC(=O)CBr)CC1 (centres undefined)	nt	nt	nt	nt	nt	-10.8
Cc1ccc(-c2csc(N3CCC(NS(=O)(=O)c4ccc5c(c4)OCCO5)CC3)n2)cc1	96.8*	-2.4	19.6	11.0	-24.2	67.2
O=C1NC(=Nc2cccc(O)c2)S/C1=C\c1cccnc1	-8.7	8.3	13.4	-1.4	7.6	-22.0
COc1ccc(CSCCNC(=S)Nc2ccccc2)cc1Cl	4.1	5.5	-5.0	6.1	15.0	29.5
Cc1cc(C(=O)O)ccc1-c1ccc(/C=C2\NC(=O)N(Cc3ccccc3Cl)C2=O)o1	6.2	-14.3	-5.3	29.2	11.4	73.2*
Clc1ccc2c(NNc3ccccc3Cl)ccnc2c1	-2.5	-17.0	11.5	8.0	7.1	46.7
COc1ccc(OC)c(NC(=O)c2cccc(NC(=O)c3ccccc3C(=O)O)c2)c1	-3.2	-1.0	-5.5	5.6	-0.1	nt
O=C(Nc1ccc(F)cc1F)N1CCCCC1c1cccnc1 (centres undefined)	4.1	-0.3	56.8*	1.0	-8.0	24.6
O=C(N/N=C\C=C\c1ccc([N+](=O)[O-])o1)c1cccs1	3.6	-2.0	77.6*	nt	10.2	nt
Cc1ccc(C(CNC(=O)c2ccc(Br)o2)N2CCN(C)CC2)cc1 (centres undefined)	-5.1	1.8	9.7	-6.0	-7.1	nt
Cc1ccccc1CS(=O)(=O)c1ncc(Cl)c(C(=O)Nc2ccc(F)cc2)n1	14.9	-5.6	-44.4	1.5	98.3*	nt
Cc1cc2ccccc2cc1C(=O)c1ccccc1	nt	2.3	nt	nt	nt	nt
COC(=O)c1c(NC(=O)COC(=O)c2ccc(O)cc2)sc2c1CCCCC2	9.1	17.8*	44.0	-3.3	22.0	56.2
O=C(Cc1ccc(S(=O)(=O)N2CCOCC2)s1)Nc1cc(C(F)(F)F)ccc1N1CCCC1	-6.2	-1.2	1.8	10.4	-13.3	nt
Cc1ccc(NC(=O)Cc2nnc(SCC(=O)c3ccc(Br)cc3)n2C)cc1	0.9	-22.6	-0.3	-5.9	6.8	88.3*
S=C(Sc1ccc(Cl)cc1)Sc1ccc(Cl)cc1	-3.0	nt	62.9*	11.1	76.5*	106.3*
O=C(/C=C/c1ccc(Cl)cc1Cl)Nc1ccncc1	3.6	31.6*	-4.1	-22.7	13.2	46.2
Cc1ccccc1CSCC(=O)c1c(N)n(CC(C)C)c(=O)n(C)c1=O	15.1	-12.5	3.0	-7.7	-8.3	81.1*
O=C(Nc1cccc(Cl)c1)OCCOCCOC(=O)Nc1cccc(Cl)c1	nt	36.1*	nt	nt	nt	nt
